From PubChem
MIN6 prolif – MIN6 beta-cell proliferation induction; proliferation, % at 10 µM; actives 0.29% (n = 330,000); MIN6 cells proliferation, ATPlite luminescence, 48 h; cells starved in 0.2% serum; 100% = growth in 10% serum;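 active = compounds whose signal lies at least 3.5 SD above the mean of all wells on their plate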
MC4R antag cAMP – human MC4R antagonism in cAMP assay | P32245 | MC4R-expressing cells, MTII-stimulated cAMP, LANCE TR-FRET | inhibition, % at 6.5 µM | actives 0.48% (n = 360,000) | AID 540295;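 active = inhibition above its plate's cutoff, the mean of tested wells on that plate plus 3 SD, cut at about 29% in these data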
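Material: U2OS-MC4R stable cell line | Reagent: Melanotan II challenge after compound preincubation | Doses: One concentration, 6.5 µM nominal | Incubation: 30-min compound preincubation, 1-h Melanotan II challenge, 1-h detection, room temperature | Signal: TR-FRET cAMP assay | Replicates: One well per compound, no replicates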
MC4R barr agon – human MC4R agonism via beta-arrestin; U2OS MC4R beta-arrestin complementation, luminescence; percent of melanotan II response, DMSO zero; actives 0.98% (n = 360,000); P32245; activation, % at 8.9 µM;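 active = activation above a per-plate cutoff, the mean activation of sample wells on that plate plus 3 SD, cut at about 8% in these data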
TLR9-MyD88 inh – inhibitors of human TLR9-MyD88 binding | Q9NR96+Q99836 | CHO BLA complementation TLR9-MyD88, CCF4 FRET ratio | inhibition, % at 4.98 µM | actives 0.21% (n = 340,000);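 active = inhibition above the mean over all tested compounds plus 3 SD, cut at about 21% in these data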
TLR4 MyD88 comp – inhibitors of human TLR4-MyD88 binding; O00206+Q99836; HeLa CL3-4 TLR4/MyD88 BLA complementation, FRET ratio; inhibition, % at 8.4 µM; actives 0.18% (n = 200,000); AID 861; in the data active = inhibition above about 25%
NOD2 RIPK2 PPI – inhibitors of human NOD2-RIPK2 interaction; inhibition, % at 4.98 µM; AID 624267; CHO BLA complementation NOD2-RIPK2, CCF4 ratio; O43353; actives 0.38% (n = 360,000); in the data active = inhibition above about 21%
Target sequence (O43353 whole entry, looked up): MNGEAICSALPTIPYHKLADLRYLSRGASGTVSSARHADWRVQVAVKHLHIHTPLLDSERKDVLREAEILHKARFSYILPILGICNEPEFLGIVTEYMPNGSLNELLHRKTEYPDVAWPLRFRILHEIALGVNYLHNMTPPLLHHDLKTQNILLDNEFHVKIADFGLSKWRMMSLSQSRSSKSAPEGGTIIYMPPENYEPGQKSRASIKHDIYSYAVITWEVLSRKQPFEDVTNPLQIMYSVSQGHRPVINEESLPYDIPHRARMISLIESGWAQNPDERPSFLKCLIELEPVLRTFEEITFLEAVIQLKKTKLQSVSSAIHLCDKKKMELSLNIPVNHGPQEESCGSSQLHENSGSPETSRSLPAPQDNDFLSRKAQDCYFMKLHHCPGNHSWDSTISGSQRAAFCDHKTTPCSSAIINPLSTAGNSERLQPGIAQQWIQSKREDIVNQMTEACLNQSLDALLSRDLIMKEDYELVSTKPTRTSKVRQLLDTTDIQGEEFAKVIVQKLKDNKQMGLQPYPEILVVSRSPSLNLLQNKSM
cAMP nonselect – U2OS forskolin cAMP inhibition counter-screen; parental U2OS, LANCE TR-FRET; actives 26% (n = 1,600); inhibition, % at 6.5 µM; shares compounds with MC4R antag cAMP;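 active = mean inhibition over triplicates above the low-control well mean plus 3 SD, set per campaign, cut at about 13% in these data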;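 also: signal is single emission at 671 nm which falls as cellular cAMP rises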
MC4R antag conf – human MC4R cAMP antagonism confirmation; actives 27% (n = 1,600); shares compounds with MC4R antag cAMP; inhibition, % at 6.5 µM; MC4R-expressing cells, MTII-stimulated cAMP, TR-FRET; in the data active = inhibition above about 29%
Of the large screens only hits and unclear results are named; the others gave an inactive call (follow-up assays come after a bar, where shown). In the library only some 2.1% were active in any assay of this set; here they are far more common.

COC(=O)C1=C(C)N(Cc2ccccc2)C(=NCC(C)C)N[C@H]1c1cccc(F)c1	none (no result: TLR4 MyD88 comp)
Nc1ccc(S(=O)(=O)NCC(=O)OCCOc2ccccc2)cc1[N+](=O)[O-]	MC4R antag cAMP 33 (no result: TLR4 MyD88 comp) | cAMP nonselect 27 | MC4R antag conf inactive
CC(C)(C)OC(=O)NCc1ccc(NC(=O)c2nc[nH]c2C(=O)N[C@@H](Cc2ccccc2)C(=O)OCc2ccccc2)cc1	MC4R antag cAMP 63, MC4R barr agon 95 (no result: TLR4 MyD88 comp) | cAMP nonselect inactive | MC4R antag conf 36
O=C(CNC(=O)c1ccc(Cl)cc1Cl)OCc1nc2ccccc2s1	MC4R antag cAMP 29 | cAMP nonselect 14 | MC4R antag conf inactive
CC(/C=N/NC(=O)c1nnn(-c2nonc2N)c1C(C)C)=C\c1ccco1	none (no result: TLR4 MyD88 comp)
Cn1c(=O)cc(OCC(=O)NCc2cccs2)c2ccccc21	none
COc1ccc(C)cc1Nc1n[n+](-c2ccccc2)c(-c2c(OC)ccc3ccccc23)s1	none (no result: TLR4 MyD88 comp)
O=C(COc1cc(Cl)c(Cl)cc1Cl)Nc1ccncc1	none
O=C(CNC(=O)c1ccccc1)OCc1nc2ccccc2s1	MC4R antag cAMP 37 | cAMP nonselect 17 | MC4R antag conf inactive
Cc1ccc(CN(C(=O)c2ccc(Cl)c([N+](=O)[O-])c2)C2CCS(=O)(=O)C2)o1 (centres undefined)	MC4R antag cAMP 37 (no result: TLR4 MyD88 comp) | cAMP nonselect 19 | MC4R antag conf 37
CN(C(=O)COC(=O)CNC(=O)c1ccc(Cl)cc1Cl)c1ccccc1	MC4R antag cAMP 30 | cAMP nonselect inactive | MC4R antag conf inactive
COc1ccc(C(C(=O)NC2CCCCC2)N(C(=O)CCCC(=O)Nc2ccccn2)c2ccc3c(c2)OCCO3)cc1 (centres undefined)	MC4R antag cAMP 33 | cAMP nonselect inactive | MC4R antag conf inactive
Clc1cc2c(c(CSc3nc4ccccc4n4cccc34)c1)OCOC2	none (no result: TLR4 MyD88 comp)
Nc1ccc2nn(-c3cc([N+](=O)[O-])ccc3O)nc2c1	MC4R antag cAMP 29 (no result: TLR4 MyD88 comp) | cAMP nonselect inactive | MC4R antag conf inactive
Cn1c(=O)c2c(nc(Sc3n[nH]c(N)n3)n2Cc2ccccc2Cl)n(C)c1=O	MC4R antag cAMP 29 | cAMP nonselect inactive | MC4R antag conf inactive
CC(C)N1C(=O)C(=O)N(CC(=O)N2c3ccccc3NC(=O)CC2C)C1=O (centres undefined)	none (no result: TLR4 MyD88 comp)
COC(=O)C1CCN(C(=O)COC(=O)CNC(=O)c2ccc(Cl)cc2Cl)CC1	MC4R antag cAMP 34 (no result: TLR4 MyD88 comp) | cAMP nonselect 14 | MC4R antag conf inactive
N#Cc1cc2c(nc1SCC(=O)Nc1nccs1)CCCCC2	MC4R antag cAMP 39 | cAMP nonselect inactive | MC4R antag conf inactive
Cc1ccc(S(=O)(=O)N2CCCCC2)cc1NC(=O)COC(=O)c1cc[n+]([O-])cc1	MC4R antag cAMP 29 | cAMP nonselect inactive | MC4R antag conf inactive
CC(=O)Nc1cc(-c2ccccc2Cl)cn2c(-c3ccc(S(C)(=O)=O)cc3)cnc12	none (no result: MIN6 prolif, TLR9-MyD88 inh, TLR4 MyD88 comp)
CCOC(=O)C1CCN(S(=O)(=O)c2ccc3c(c2)NC(=O)CS3)CC1	none (no result: TLR4 MyD88 comp)
CCN(CC(=O)Nc1ccc(Cl)c(S(=O)(=O)N(C)C)c1)CC(=O)NC(C)C	MC4R antag cAMP 30 | cAMP nonselect inactive | MC4R antag conf inactive
CC1Cc2ccccc2N1c1ncnc(N)c1[N+](=O)[O-] (centres undefined)	none
COc1cccc(-n2c(C)cc(/C=C3/C(=N)N4C(=NC3=O)SN=C4S(C)(=O)=O)c2C)c1	MC4R antag cAMP 29 | cAMP nonselect inactive | MC4R antag conf inactive
CCOC(=O)C(=O)Nc1nnc(COc2ccccc2)s1	none
c1ccc(OCc2nnc3sc(-c4cccs4)nn23)cc1	none
